Rows were chosen to be rich in hits. Some 11% of all compounds tested hit in one or more screens of this group.
M1 antagonist – antagonists of rat M1 muscarinic receptor. P08482. CHO-M1 cells, Fluo-4 calcium, ACh EC80 antagonist mode; hits give low values. B-score at 10 µM. 3.4% of 64,000 active;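 active = calcium fluorescence response, raw or row-and-column corrected B-score, differing from the plate sample mean either way at a set confidence level, mostly lower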
S1P1 ag-PAM – S1P1 (human) agonism or agonism potentiation | P21453 | S1P1 CRE-bla cells, forskolin, beta-lactamase FRET, potentiator mode; S1P1 agonist co-added at EC20, 2 nM; 100% = saturating reference agonist, 0% = basal | activation, % at 9.5 µM | 0.57% of 56,000 active;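 active = activation above a cutoff set at the mean activation of all tested compounds plus 3 SD, cut at about 54% in these data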;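 note: forskolin at 4 µM as EC80 and the EC20 agonist is SEW2871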
Target sequence (P21453 whole entry, looked up): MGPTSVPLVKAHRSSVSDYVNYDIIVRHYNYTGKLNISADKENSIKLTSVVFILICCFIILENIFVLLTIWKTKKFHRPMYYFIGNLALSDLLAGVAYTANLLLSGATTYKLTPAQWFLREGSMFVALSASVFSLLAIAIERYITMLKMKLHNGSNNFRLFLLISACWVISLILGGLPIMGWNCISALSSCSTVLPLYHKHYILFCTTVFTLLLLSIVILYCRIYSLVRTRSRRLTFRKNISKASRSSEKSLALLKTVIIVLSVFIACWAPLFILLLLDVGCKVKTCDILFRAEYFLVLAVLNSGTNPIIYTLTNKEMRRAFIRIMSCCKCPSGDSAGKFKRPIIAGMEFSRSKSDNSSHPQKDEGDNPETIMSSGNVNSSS
D1 allo mod – D1 dopamine receptor (human) allosteric modulation | P21728 | HEK293 D1, CRE-luciferase, dopamine EC30 potentiation; actives deviate in either direction | B-score at 10 µM | 5.9% of 58,000 active | AID 641;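 active = luminescence count or its row- and column-corrected plate score outside the 99.7% band of the plate's sample wells, on either side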
S1P3 ag – S1P3 (human) receptor agonism. AID 373. activation, % at 4.5 µM. S1P3 NFAT-BLA reporter cells, FRET ratio; relative to 1 µM S1P, basal subtracted. 0.1% of 60,000 active. Q99500;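 active = activation above the screen-wide mean plus 3 SD, cut at about 4.5% in these data, passing the limit was not always enough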
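Assay system: CHO cells stably expressing human S1P3, Gα16 and NFAT-β-lactamase reporter. Timing: overnight plating, 4 h compound 37 °C, 2 h substrate RT. Signal: β-lactamase FRET emission ratio 460/535 nm. Measure: percent activation versus median 1 µM S1P response, basal-subtracted, per plate. Repeats: primary screen single test, confirmation screen in triplicate.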
M1 agonist – agonists of M1 muscarinic receptor; CHO-M1 cells, Fluo-4 calcium fluorescence, agonist mode; hits give high values; B-score at 10 µM; 3% of 64,000 active; AID 626;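 active = fluorescence rise, raw or as B-score row- and column-corrected plate score, outside the 99.7% band of its plate's samples, either direction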
Hits are given with their value; – = inactive; · = no result shown.

SMILES | M1 antagonist | S1P1 ag-PAM | D1 allo mod | S1P3 ag | M1 agonist
CCC(C)n1c(SCC(=O)NC(=O)Nc2ccc3c(c2)OCCO3)nc2ccccc2c1=O (stereo not given) | – | – | – | – | –
c1nc(NCCN2CCOCC2)c2sc3nc(N4CCOCC4)c4c(c3c2n1)CCC4 | – | · | 6.8 | · | –
Cc1nc2ccc(NC(=O)Cc3cccs3)cc2s1 | – | – | · | – | –
CC(=O)NC(CCS(C)(=O)=O)C(=O)Nc1ccc(C)c(F)c1 (stereo not given) | – | – | – | – | –
Clc1cccc(N2CCN(Cc3nc(-c4ccccc4)no3)CC2)c1 | – | – | – | – | –
CCOc1ccc(-c2cn(CCC#N)cn2)cc1 | 2.12 | – | – | – | –
O=C1c2cccnc2C(=O)N1Cc1ccc(F)cc1 | – | – | -1.2 | – | –
Cc1nc(Nc2ccncc2)c2oc3ccccc3c2n1 | -2.9 | · | – | · | 22.1
O=C(Nc1ccc(OC(F)F)c(Cl)c1)Nc1ccc2c(c1)OCO2 | – | 59.1 | – | – | –
CN(C)C=Nc1ccc2nn(-c3ccccc3)nc2c1 | – | – | -2.5 | – | –
Cc1ccc(-n2c(-c3ccncc3)nnc2-c2cccs2)cc1 | – | – | 7 | – | –
Cn1c(=O)c2c(nc(Sc3n[nH]c(N)n3)n2Cc2ccccc2Cl)n(C)c1=O | – | – | – | – | –
c1ccc(Sc2nc(N3CCCCC3)nc(N3CCCCC3)n2)nc1 | 2.1 | · | – | · | –
CCOC(=O)c1ccc(Nc2ncnc3nc[nH]c23)cc1 | – | · | -5.87 | · | –
Cc1ccc(C(=O)Nc2nc3c(s2)CCCC3)o1 | – | · | -4.7 | – | –
CCCCOc1ccc(OC(=O)c2cccnc2)cc1 | – | – | · | – | –
c1ccc(-c2noc(CSc3nnnn3-c3ccccc3)n2)cc1 | – | – | – | – | –
O=C(Nc1ccc(Cl)cc1)N1CCC(c2nc(-c3ccc(F)cc3)no2)CC1 | – | 57 | – | – | –
N#Cc1nc(COc2ccc(Cl)cc2Cl)oc1N1CCN(c2ccccc2)CC1 | – | 69 | – | – | –
O=C(Nc1ccc2c(c1)OCCO2)NC1CCCCC1 | – | – | -3.1 | – | –
Cc1cc(C)c2c3c(c(-c4ccccc4)n2n1)c(=O)n(C)c(=O)n3C | – | – | 5.6 | – | –
Cn1ccnc1SCc1cn2cc(Br)ccc2n1 | – | · | -4.67 | · | –
Cn1c(=O)c2cc(S(=O)(=O)NCCC(=O)NCCC3=CCCCC3)ccc2n(C)c1=O | – | – | – | – | –
CCOC(=O)N1CCC(NC(=O)c2ccc3c(c2)sc2nc(-c4cccc(OC)c4)cn23)CC1 | – | – | -2.6 | – | –
Cc1nn2c(-c3cccc(NC(=O)CSc4nc5ccccc5o4)c3)nnc2c2ccccc12 | – | – | – | – | –
SMILES | M1 antagonist | S1P1 ag-PAM | D1 allo mod | S1P3 ag | M1 agonist
CC(c1ccco1)N(C(=O)COc1ccc(Cl)cc1Cl)c1ccccn1 (stereo not given) | – | · | -7.27 | · | –
CCOC(=O)c1nc(NCc2cccnc2)c2ccccc2n1 | – | · | 2.71 | – | –
Cc1n[nH]c(C)c1S(=O)(=O)Nc1ccc2c(c1)OCCO2 | 2.3 | – | -4.2 | – | –
Cc1cc(C(C)(C)C)cc(S(=O)(=O)NCC(=O)O)c1C | – | – | – | – | –
Cc1ccc(C(c2nnnn2CC2CCCO2)N2CCN(c3cccc(C)c3C)CC2)cc1 (stereo not given) | – | – | – | – | –
COC(=O)C(C)Oc1ccc(=O)[nH]n1 (stereo not given) | – | – | – | – | –
O=C(COC(=O)C1CCC1)NCc1ccccc1Cl | – | – | – | – | –
CC(O)c1cc2c(cc1NC(=O)c1cnn3c1NC(c1ccco1)CC3C(F)(F)F)OCO2 (stereo not given) | – | · | – | – | –
CCCCCCSC1=C(C#N)C(c2ccc(O)cc2)CC(=O)N1 (stereo not given) | – | – | – | – | –
CCc1ccc2oc(-c3cc(N=Cc4cccc(OC)c4O)ccc3O)nc2c1 | – | – | -5.6 | – | –
CC(C)Cc1nc2oc3c(NCc4cccnc4)ncnc3c2c2c1CCC2 | – | – | 4.8 | – | –
COc1ccc(C(=O)Nn2c(SCC(=O)NCc3ccco3)nc3ccccc3c2=O)cc1 | – | – | -9.3 | – | –
CCOC(=O)c1cc(-c2ccco2)nc2c1c(C)nn2CCC#N | 1.1 | – | – | – | –
N/C(=N\c1nc2c(c(=O)[nH]1)CCCC2)Nc1ccccc1 | – | 65 | – | – | –
COCCSc1nnc(NC(=O)C2CCCCC2)s1 | – | – | – | – | –
COc1ccc(NC(=O)CC2SC(=NCc3ccccc3OC)NC2=O)cc1 (stereo not given) | – | – | -3.99 | – | –
COc1ccc2nc(NC(=O)C3COc4ccccc4O3)sc2c1 (stereo not given) | – | – | -4.8 | – | –
Cc1cc2nc(NC3=NCN(CCN4CCOCC4)CN3)nc(C)c2cc1C | -5.7 | – | – | – | –
NS(=O)(=O)c1ccc(CCNC(=O)COC(=O)C2CCCN2C(=O)c2cccs2)cc1 (stereo not given) | – | – | – | – | –
COc1ccc(C2c3c(oc4ccc(F)cc4c3=O)C(=O)N2CCN2CCOCC2)cc1OC (stereo not given) | – | – | – | – | –
CC(NC(=O)CSc1ncccn1)c1ccccc1 (stereo not given) | – | – | – | – | –
COc1ccccc1N1C(=O)C2C3C=CC(C3)C2C1=O (stereo not given) | – | – | – | – | –
CN1C(=S)SC(/[N+]([O-])=C/c2cccnc2)C1(C)C (stereo not given) | – | – | -6.01 | – | –
Cc1ccnc(Nc2nc3ccccc3o2)n1 | – | – | -4.4 | – | –
CC1(C)Oc2ccc3ccc(=O)oc3c2/C(=C/Nc2ccccn2)C1=O | – | · | -3.59 | – | –
SMILES | M1 antagonist | S1P1 ag-PAM | D1 allo mod | S1P3 ag | M1 agonist
O=C(O)C1C2C=CC(C2)C1C(=O)OC1CC2CCC1C2 (stereo not given) | – | – | -4.9 | – | –
COc1ccc(CCN2C(=O)C(O)=C(C(=O)c3ccco3)C2c2cccs2)cc1OC (stereo not given) | – | – | – | – | –
CC(Oc1ccc(Cl)cc1Cl)C(=O)NCCCN(C)C (stereo not given) | – | – | · | – | –
Cc1cc(-c2cc(N)n(-c3ccccc3)n2)c(C)n1C1CCCC1 | – | – | – | – | –
CCOC(=O)C1CCN(Cc2ccc(O)c(OC)c2)CC1 | – | – | – | – | –
CCC(C)c1ccc2oc(-c3ccc(NC(=O)c4ncn[nH]4)cc3)nc2c1 (stereo not given) | – | 97.6 | – | 15.8 | –
c1ccc(C2=Nn3c(nnc3-c3n[nH]c4c3CCC4)SC2)cc1 | – | – | -3.6 | – | –
CCCCn1c(CN2CCN(c3cccc(Cl)c3)CC2)nc2c1c(=O)n(C)c(=O)n2C | – | – | -2.9 | – | –
Cc1sc(NC(=O)c2ccco2)nc1-c1ccc2c(c1)CC(C)N2C(=O)C1CC1 (stereo not given) | -3.6 | – | -3.6 | – | 14
COc1ccc(CCNC(=O)c2c(O)c3c([nH]c2=O)CCCC3)cc1 | – | · | – | · | –

Source: PubChem (several laboratories)
